The values that follow come from ChEMBL document CHEMBL4396947, “Synthesis and characterization of novel isoform-selective IP6K1 inhibitors” (Bioorg Med Chem Lett, 2019).

Usually ΔTm stands for the change in melting temperature against a reference sample.

The target in data set [1] is Epidermal growth factor receptor (Homo sapiens) (UniProt P00533). Kind of data set: Inhibition of recombinant human EGFR (696 to end residues) assessed as residual activity at 10 uM using poly (Glu,Tyr) 4:1 as substrate incubated for 40 mins in presence of [gamma-33P]ATP at Km concentration by radiometric assay relative to control.
Data set [2] has as its target 5'-AMP-activated protein kinase catalytic subunit alpha-1 (Homo sapiens) (UniProt Q13131). Kind of data set: Inhibition of human full length recombinant AMPKalpha1 assessed as residual activity at 10 uM using AMARAASAAALAR as substrate incubated for 40 mins in presence of [gamma-33P]ATP at Km concentration by radiometric assay relative to control.
For data set [3], the target named is Ephrin type-A receptor 5 (Homo sapiens) (UniProt P54756). Kind of data set: Inhibition of recombinant human EPHA5 (655 to 956 residues) assessed as residual activity at 10 uM using poly (Glu,Tyr) 4:1 as substrate incubated for 40 mins in presence of [gamma-33P]ATP at Km concentration by radiometric assay relative to control.
The target of data set [4] is Tyrosine-protein kinase receptor TYRO3 (Homo sapiens) (UniProt Q06418). The data set can be described thus: Inhibition of recombinant human RSE (451 to end residues) assessed as residual activity at 10 uM using KVEKIGEGTYGVV as substrate incubated for 40 mins in presence of [gamma-33P]ATP at Km concentration by scintillation counting method relative to control.
The target in data set [5] is CDK2/Cyclin A2 (Homo sapiens) (UniProt P24941+P20248). The data set can be described thus: Inhibition of human full length recombinant CDK2/cyclinA assessed as residual activity at 10 uM using Histone H1 as substrate incubated for 40 mins in presence of [gamma-33P]ATP at Km concentration by radiometric assay relative to control. It is filed as protein-complex assay.

For data set [6], the target named is CDK9/cyclin T1 (Homo sapiens) (UniProt O60563+P50750). Kind of data set: Inhibition of recombinant full length human CDK9/CyclinT1 assessed as residual activity at 10 uM using KTFCGTPEYLAPE as substrate incubated for 40 mins in presence of [gamma-33P]ATP at Km concentration by radiometric assay relative to control. It is filed as protein-complex assay.
For data set [7], the target named is cAMP-dependent protein kinase catalytic subunit alpha (Homo sapiens) (UniProt P17612). The data set can be described thus: Inhibition of recombinant full length human PRKACA assessed as residual activity at 10 uM using LRRASLG as substrate incubated for 40 mins in presence of [gamma-33P]ATP at Km concentration by radiometric assay relative to control.
The target of data set [8] is Tyrosine-protein kinase Lyn (Homo sapiens) (UniProt P07948). The data set can be described thus: Inhibition of full length recombinant human LYN assessed as residual activity at 10 uM using poly (Glu,Tyr) 4:1 as substrate incubated for 40 mins in presence of [gamma-33P]ATP at Km concentration by radiometric assay relative to control.
Chain of Tyrosine-protein kinase Lyn (Homo sapiens) (P07948 2-512 limits assumed): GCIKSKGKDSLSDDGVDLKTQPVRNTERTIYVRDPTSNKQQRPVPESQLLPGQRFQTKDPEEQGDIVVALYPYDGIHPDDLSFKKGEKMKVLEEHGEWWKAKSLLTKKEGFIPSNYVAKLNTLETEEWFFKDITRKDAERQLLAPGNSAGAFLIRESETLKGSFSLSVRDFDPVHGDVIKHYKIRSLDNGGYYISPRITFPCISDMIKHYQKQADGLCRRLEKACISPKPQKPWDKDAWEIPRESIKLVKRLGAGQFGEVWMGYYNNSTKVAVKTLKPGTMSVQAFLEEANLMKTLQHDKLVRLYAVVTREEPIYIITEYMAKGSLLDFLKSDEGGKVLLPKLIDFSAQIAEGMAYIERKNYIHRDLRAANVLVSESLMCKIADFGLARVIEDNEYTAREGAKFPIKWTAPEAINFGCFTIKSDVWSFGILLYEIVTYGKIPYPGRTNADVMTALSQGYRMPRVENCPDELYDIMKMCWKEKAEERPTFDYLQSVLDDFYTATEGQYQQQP
The species entered for data set [9] is Homo sapiens. The data set can be described thus: Inhibition of recombinant human MAPKAPK2 A399G mutant (46 to end residues) assessed as residual activity at 10 uM using KKLNRTLSVA as substrate incubated for 40 mins in presence of [gamma-33P]ATP at Km concentration by radiometric assay relative to control.
The target in data set [10] is Tyrosine-protein kinase ABL1 (Homo sapiens) (UniProt P00519). Kind of data set: Inhibition of human recombinant ABL (27 to end residues) assessed as residual activity at 10 uM using EAIYAAPFAKKK as substrate incubated for 40 mins in presence of [gamma-33P]ATP at Km concentration by radiometric assay relative to control.
Data set [11] is described as follows: Half life in rat microsomes at 1 uM in presence of NADPH. It is filed as ADME, Microsome.
Data set [12] concerns the target Calcium/calmodulin-dependent protein kinase type 1 (Homo sapiens) (UniProt Q14012). The data set can be described thus: Inhibition of human full length recombinant CAMKI assessed as residual activity at 10 uM using KKLRRTLSFAEPG as substrate incubated for 40 mins in presence of [gamma-33P]ATP at Km concentration by radiometric assay relative to control.
The target in data set [13] is PI3K p110 beta/p85 alpha (Homo sapiens) (UniProt P27986+P42338). The data set can be described thus: Inhibition of recombinant full length human PI3K p110beta/p85alpha assessed as residual activity at 10 uM incubated for 40 mins in presence of [gamma-33P]ATP at Km concentration by radiometric assay relative to control. It is filed as protein-complex assay.
Chain of PI3K p110 beta/p85 alpha (Homo sapiens) (P27986 2-724 limits assumed): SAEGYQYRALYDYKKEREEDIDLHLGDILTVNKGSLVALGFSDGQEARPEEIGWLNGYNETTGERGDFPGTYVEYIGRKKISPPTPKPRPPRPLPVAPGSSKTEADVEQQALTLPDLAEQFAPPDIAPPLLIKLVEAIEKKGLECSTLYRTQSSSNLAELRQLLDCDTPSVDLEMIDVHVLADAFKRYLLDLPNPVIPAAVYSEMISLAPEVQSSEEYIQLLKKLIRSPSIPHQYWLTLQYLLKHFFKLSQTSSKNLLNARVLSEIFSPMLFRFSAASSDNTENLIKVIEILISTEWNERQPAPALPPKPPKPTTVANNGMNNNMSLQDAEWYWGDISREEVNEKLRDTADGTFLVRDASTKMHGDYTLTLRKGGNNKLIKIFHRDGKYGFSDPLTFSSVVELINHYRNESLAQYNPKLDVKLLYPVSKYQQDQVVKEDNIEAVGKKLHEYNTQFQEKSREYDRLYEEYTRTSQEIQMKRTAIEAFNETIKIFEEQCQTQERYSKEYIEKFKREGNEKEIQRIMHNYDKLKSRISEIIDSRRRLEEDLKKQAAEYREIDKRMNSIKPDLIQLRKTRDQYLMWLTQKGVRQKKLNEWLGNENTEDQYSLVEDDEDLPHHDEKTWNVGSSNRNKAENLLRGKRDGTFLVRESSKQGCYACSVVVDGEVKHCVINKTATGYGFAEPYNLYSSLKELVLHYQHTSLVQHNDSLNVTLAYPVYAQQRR
Chain of PI3K p110 beta/p85 alpha (Homo sapiens) (P42338 whole entry partner, the tested form may be a part, canonical isoform): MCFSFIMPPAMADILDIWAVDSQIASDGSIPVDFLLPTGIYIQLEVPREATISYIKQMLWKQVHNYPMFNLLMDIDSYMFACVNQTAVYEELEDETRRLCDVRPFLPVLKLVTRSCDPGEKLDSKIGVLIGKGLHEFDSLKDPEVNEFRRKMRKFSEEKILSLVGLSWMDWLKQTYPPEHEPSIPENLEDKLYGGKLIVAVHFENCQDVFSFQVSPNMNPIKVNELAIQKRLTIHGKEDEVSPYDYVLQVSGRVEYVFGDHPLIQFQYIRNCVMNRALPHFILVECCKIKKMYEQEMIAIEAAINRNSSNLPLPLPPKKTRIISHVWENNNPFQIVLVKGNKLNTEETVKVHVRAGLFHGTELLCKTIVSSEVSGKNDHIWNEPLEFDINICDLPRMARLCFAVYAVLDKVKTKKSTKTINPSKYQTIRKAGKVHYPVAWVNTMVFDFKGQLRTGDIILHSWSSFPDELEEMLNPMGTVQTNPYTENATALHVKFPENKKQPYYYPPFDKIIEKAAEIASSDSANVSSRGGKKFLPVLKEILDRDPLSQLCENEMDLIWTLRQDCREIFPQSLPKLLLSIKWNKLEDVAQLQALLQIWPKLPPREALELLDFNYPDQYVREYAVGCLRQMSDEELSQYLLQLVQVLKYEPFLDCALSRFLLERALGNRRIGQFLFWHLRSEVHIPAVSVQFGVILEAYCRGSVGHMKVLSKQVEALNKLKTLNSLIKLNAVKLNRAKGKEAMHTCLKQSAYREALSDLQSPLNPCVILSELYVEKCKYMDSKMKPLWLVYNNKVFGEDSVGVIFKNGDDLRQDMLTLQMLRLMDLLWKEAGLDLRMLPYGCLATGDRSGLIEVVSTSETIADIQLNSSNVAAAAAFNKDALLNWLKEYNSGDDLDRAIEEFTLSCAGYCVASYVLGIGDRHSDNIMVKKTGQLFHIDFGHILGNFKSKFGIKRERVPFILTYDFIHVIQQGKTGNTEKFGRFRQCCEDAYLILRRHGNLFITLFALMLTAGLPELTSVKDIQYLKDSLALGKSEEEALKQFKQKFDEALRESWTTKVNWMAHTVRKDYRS
Data set [14] concerns the target Casein kinase I isoform gamma-1 (Homo sapiens) (UniProt Q9HCP0). The data set can be described thus: Inhibition of recombinant human CK1gamma1 (25 to 355 residues) assessed as residual activity at 10 uM using KRRRALS(p)VAS as substrate incubated for 40 mins in presence of [gamma-33P]ATP at Km concentration by radiometric assay relative to control.
The target in data set [15] is Inositol hexakisphosphate kinase 1 (Homo sapiens, UniProt Q92551). The data set can be described thus: Binding affinity to IP6K1 (unknown origin) assessed as change in melting temperature by SYPRO orange dye-based assay. A digest of the protocol:
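Thermal shift format. Purified IP6K1 heated across a temperature gradient with the ligand at several concentrations. Binding read as the rise in protein melting temperature, including the maximal Tm shift (TmMax).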

For data set [16], the species on record is Homo sapiens. Kind of data set: Inhibition of recombinant human PKBalpha S478G mutant assessed as residual activity at 10 uM using GRPRTSSFAEGKK as substrate incubated for 40 mins in presence of [gamma-33P]ATP at Km concentration by radiometric assay relative to control.
For data set [17], the species on record is Homo sapiens. Kind of data set: Inhibition of recombinant full length human PI3K p120gamma R459Q mutant assessed as residual activity at 10 uM using phosphatidylinositol-4,5 bisphosphate as substrate incubated for 40 mins in presence of [gamma-33P]ATP at Km concentration by radiometric assay relative to control.
The target in data set [18] is Platelet-derived growth factor receptor beta (Homo sapiens) (UniProt P09619). The data set can be described thus: Inhibition of recombinant human PDGFRbeta (557 to end residues) assessed as residual activity at 10 uM using poly (Glu,Tyr) 4:1 as substrate incubated for 40 mins in presence of [gamma-33P]ATP at Km concentration by radiometric assay relative to control.
Chain of Platelet-derived growth factor receptor beta (Homo sapiens) (P09619 whole entry): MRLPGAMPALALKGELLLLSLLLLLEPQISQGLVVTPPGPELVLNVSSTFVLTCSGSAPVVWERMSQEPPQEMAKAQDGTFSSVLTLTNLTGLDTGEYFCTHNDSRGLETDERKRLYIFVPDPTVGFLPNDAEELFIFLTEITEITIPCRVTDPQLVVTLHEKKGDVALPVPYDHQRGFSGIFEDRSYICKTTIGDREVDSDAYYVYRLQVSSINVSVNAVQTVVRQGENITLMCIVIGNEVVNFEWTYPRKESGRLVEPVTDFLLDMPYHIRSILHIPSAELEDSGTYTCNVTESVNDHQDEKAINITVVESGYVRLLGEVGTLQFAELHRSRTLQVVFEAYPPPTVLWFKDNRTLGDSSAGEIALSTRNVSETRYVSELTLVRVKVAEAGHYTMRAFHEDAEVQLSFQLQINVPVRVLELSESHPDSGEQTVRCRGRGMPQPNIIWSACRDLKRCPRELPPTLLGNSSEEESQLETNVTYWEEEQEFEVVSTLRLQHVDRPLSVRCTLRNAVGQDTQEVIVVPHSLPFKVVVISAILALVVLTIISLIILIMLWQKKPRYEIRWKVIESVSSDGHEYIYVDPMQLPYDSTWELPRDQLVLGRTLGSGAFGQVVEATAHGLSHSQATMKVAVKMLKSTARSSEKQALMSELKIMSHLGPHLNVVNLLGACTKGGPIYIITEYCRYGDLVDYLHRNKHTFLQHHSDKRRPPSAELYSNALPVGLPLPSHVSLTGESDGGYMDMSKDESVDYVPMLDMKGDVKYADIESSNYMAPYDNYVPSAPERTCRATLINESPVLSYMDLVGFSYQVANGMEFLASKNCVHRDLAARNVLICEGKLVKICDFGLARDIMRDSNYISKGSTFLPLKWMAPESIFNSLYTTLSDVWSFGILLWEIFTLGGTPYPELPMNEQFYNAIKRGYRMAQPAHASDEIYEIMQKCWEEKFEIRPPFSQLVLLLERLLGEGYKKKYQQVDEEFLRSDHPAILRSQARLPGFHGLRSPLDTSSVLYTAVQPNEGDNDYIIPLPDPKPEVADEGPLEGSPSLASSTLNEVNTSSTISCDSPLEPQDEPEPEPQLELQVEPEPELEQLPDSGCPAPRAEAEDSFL

For data set [19], the species on record is Homo sapiens. The data set can be described thus: Selectivity ratio of Ki for IP6K2 (unknown origin) to Ki for IP6K1 (unknown origin). A digest of the protocol: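 Purified IP6K1, IP6K2 and IP6K3 were each tested in an ADP-Glo Max luminescence assay optimized for IP6K, with 1 mM ATP consumed as the kinase reaction proceeds. IC50 values from each isoform were converted to Ki with the Cheng-Prusoff equation, and the Ki ratio versus IP6K1 was taken.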

Data set [20] concerns the target Serine/threonine-protein kinase 4 (Homo sapiens) (UniProt Q13043). The data set can be described thus: Inhibition of full length recombinant human MST1 assessed as residual activity at 10 uM using KKSRGDYMTMQIG as substrate incubated for 40 mins in presence of [gamma-33P]ATP at Km concentration by radiometric assay relative to control.
Data set [21] concerns the target Tyrosine-protein kinase JAK2 (Homo sapiens) (UniProt O60674). The data set can be described thus: Inhibition of human recombinant JAK2 (808 to end residues) assessed as residual activity at 10 uM using KTFCGTPEYLAPE as substrate incubated for 40 mins in presence of [gamma-33P]ATP at Km concentration by radiometric assay relative to control.

Chain of Serine/threonine-protein kinase 4 (Homo sapiens) (Q13043 whole entry): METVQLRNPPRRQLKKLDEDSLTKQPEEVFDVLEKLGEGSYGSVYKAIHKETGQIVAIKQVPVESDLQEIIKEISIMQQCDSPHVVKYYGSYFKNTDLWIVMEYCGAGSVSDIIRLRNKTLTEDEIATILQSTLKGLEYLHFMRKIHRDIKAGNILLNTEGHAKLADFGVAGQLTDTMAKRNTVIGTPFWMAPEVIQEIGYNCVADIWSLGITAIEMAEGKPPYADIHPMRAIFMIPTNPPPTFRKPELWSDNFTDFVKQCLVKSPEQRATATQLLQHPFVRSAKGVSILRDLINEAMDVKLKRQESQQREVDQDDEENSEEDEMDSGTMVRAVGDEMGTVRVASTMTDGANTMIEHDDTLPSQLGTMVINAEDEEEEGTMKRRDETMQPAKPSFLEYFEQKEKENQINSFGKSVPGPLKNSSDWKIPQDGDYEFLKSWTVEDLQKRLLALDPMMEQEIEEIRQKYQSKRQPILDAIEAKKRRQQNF
Chain of Tyrosine-protein kinase JAK2 (Homo sapiens) (O60674 whole entry): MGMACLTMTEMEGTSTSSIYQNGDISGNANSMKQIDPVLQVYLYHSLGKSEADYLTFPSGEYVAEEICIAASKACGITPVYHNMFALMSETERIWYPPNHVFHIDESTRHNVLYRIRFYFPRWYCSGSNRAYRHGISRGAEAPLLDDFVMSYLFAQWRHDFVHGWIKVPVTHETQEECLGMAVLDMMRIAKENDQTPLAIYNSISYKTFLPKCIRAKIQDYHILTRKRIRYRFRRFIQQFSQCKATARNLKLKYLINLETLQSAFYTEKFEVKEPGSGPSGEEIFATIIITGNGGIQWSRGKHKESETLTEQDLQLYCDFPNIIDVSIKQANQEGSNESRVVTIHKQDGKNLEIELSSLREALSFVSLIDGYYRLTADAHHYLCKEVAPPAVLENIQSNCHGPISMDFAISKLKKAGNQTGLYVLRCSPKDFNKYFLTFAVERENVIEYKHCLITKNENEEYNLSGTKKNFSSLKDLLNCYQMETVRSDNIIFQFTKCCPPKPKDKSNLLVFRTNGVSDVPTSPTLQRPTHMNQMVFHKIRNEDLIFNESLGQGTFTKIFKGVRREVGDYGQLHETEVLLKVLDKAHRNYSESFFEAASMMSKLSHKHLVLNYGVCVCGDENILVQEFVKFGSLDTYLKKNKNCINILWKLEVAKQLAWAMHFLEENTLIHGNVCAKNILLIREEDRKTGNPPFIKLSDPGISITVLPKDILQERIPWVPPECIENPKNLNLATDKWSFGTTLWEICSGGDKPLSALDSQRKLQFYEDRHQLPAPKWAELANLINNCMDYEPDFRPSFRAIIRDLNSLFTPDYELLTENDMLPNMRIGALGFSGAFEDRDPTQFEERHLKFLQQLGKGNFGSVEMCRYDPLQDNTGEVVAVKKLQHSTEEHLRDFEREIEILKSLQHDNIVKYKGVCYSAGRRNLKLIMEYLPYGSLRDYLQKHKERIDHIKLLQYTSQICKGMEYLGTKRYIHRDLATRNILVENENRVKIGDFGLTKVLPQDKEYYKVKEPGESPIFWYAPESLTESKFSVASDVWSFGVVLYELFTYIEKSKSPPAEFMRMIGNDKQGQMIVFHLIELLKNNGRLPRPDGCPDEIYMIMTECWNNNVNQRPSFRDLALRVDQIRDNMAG

On to `COc1ccc2c(CCNc3nc(NCc4ccc(=O)[nH]c4)c4nc[nH]c4n3)c[nH]c2c1`, for which the Activity worked out at 75% in [1]; 97% in data set [2]; 114% in [3]; 91% in data set [4]; 90% in data set [5]; 79% in data set [6]. Moreover, the Activity in data set [7] is 77%; in data set [8], 86%; in [9] it was 102%; in [10] it was 90%; in data set [12] it was 77%; in [13], 93%. Further, the Activity in data set [14] turned out to be 6%; in data set [16], 84%; in data set [17], 94%; in [18], 101%; in [20], 82%; in data set [21], 96%. Further, the t1/2 in data set [11] stood at 38 min. The ΔTm in data set [15] stood at 6.6 °C. In [19], the Ratio Ki turned out to be 24.4.
